# Assay results taken from ChEMBL document CHEMBL4052675, “Synthesis, biological evaluation and molecular modeling of imidazo[1,2-a]pyridine derivatives as potent antitubulin agents” (Bioorg Med Chem, 2017).
# Calls of active or inactive are those of the source. The rule behind the calls is not given here.
# Experiments:
# Homo sapiens [1] = organism: Homo sapiens; test: Inhibition of colchicine binding to tubulin (unknown origin) up to 15 uM pretreated for 1 hr followed by colchicine addition by spectrofluorometric method
# In short: (§1)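 Tubulin preincubated 1 h at 37 °C with test agent (0, 1.6, 5, 15 μM), then colchicine added to a final 5 μM. Fluorescence read at excitation 365 nm and emission 435 nm, with buffer blank subtracted. Value is F/F0 × 100%, where F0 is fluorescence of the colchicine–tubulin complex without competitor.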
# NCI-H460 = test: Cytotoxicity against human NCI-H460 cells after 72 hrs by MTT assay; type: functional, cell-based; settings: NCI-H460, 72 h
# In short: (§2)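 Cells grown in MEM with 10% FBS; about 4×10^3 cells per well, preincubated 24 h at 37 °C in 5% CO₂, then exposed to compounds for 72 h. MTT at a […] added for 4 h at 37 °C. Formazan dissolved in DMSO; absorbance read at 492 nm against 630 nm reference. Three runs per line; IC50 reported as mean ± SD.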
# HT-29 [2] = test: Cytotoxicity against human HT-29 cells after 72 hrs by MTT assay; type: functional, cell-based; settings: HT-29, 72 h; in short: as §2
# A549 = test: Cytotoxicity against human A549 cells after 72 hrs by MTT assay; type: functional, cell-based; settings: A549, 72 h; in short: as §2
# SMMC-7721 = test: Cytotoxicity against human SMMC7721 cells after 72 hrs by MTT assay; type: functional, cell-based; settings: SMMC-7721, 72 h; in short: as §2
# MKN-45 = test: Cytotoxicity against human MKN45 cells after 72 hrs by MTT assay; type: functional, cell-based; settings: MKN-45, 72 h; in short: as §2
# Homo sapiens [3] = organism: Homo sapiens; test: Inhibition of tubulin polymerization in human HT-29 cells assessed as microtubule disruption by measuring scattered short microtubule fragment in cytoplasm at 20 nM after 24 hrs by DAPI staining based immunofluorescence microscopic analysis; type: cell-based
# In short: (§3)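 HT-29 seeded at 1×10^4 per well, grown 24 h, then treated 24 h; controls received medium. Fixed in 4% formaldehyde/PBS (30 min, −20 °C), permeabilized with 0.2% Triton X-100, and blocked with 5% BSA. Stained with anti-α-tubulin (1:100, overnight, 4 °C), then FITC anti-mouse secondary (1:100, 2 h, 37 °C). DAPI counterstain; imaged by fluorescence microscopy.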
# Homo sapiens [4] = organism: Homo sapiens; test: Inhibition of tubulin polymerization in human HT-29 cells assessed as abnormal microtubule network formation at 20 nM after 24 hrs by DAPI staining based immunofluorescence microscopic analysis; type: cell-based; in short: as §3
# Homo sapiens [5] = organism: Homo sapiens; test: Inhibition of tubulin polymerization in human HT-29 cells assessed as abnormal microtubule network formation at 88 nM after 24 hrs by DAPI staining based immunofluorescence microscopic analysis; type: cell-based; in short: as §3
# Homo sapiens [6] = organism: Homo sapiens; test: Inhibition of colchicine binding to tubulin (unknown origin) pretreated for 1 hr followed by colchicine addition by spectrofluorometric method; in short: as §1
# Homo sapiens [7] = organism: Homo sapiens; test: Inhibition of tubulin polymerization in human HT-29 cells assessed as microtubule disruption by measuring scattered short microtubule fragment in cytoplasm at 88 nM after 24 hrs by DAPI staining based immunofluorescence microscopic analysis; type: cell-based; in short: as §3
# HT-29 [8] = test: Potency index, ratio of crolibulin IC50 to test compound IC50 for human HT-29 cells; type: functional
# HT-29 [9] = test: Potency index, ratio of CA-4 IC50 to test compound IC50 for human HT-29 cells; type: functional
inhibition (Homo sapiens [6]),Structure (SMILES),inhibition (Homo sapiens [1]),IC50 (NCI-H460),IC50 (HT-29 [2]),IC50 (A549),IC50 (SMMC-7721),IC50 (MKN-45),inhibition (Homo sapiens [3]),inhibition (Homo sapiens [4]),inhibition (Homo sapiens [5]),inhibition (Homo sapiens [7]),Ratio IC50 (HT-29 [8]),Ratio IC50 (HT-29 [9])
,CC(=O)O[C@H]1C(=O)[C@@]2(C)[C@H]([C@H](OC(=O)c3ccccc3)[C@]3(O)C[C@H](OC(=O)[C@H](O)[C@@H](NC(=O)c4ccccc4)c4ccccc4)C(C)=C1C3(C)C)[C@]1(OC(C)=O)CO[C@@H]1C[C@@H]2O,inactive,,,,,,,,,,,
,N#Cc1c(-c2ccc(F)cc2F)cc(-c2c[nH]c3ccccc23)n2cc(CN3CCOCC3)nc12,,190 nM,2700 nM,3330 nM,12800 nM,7860 nM,,,,,,
,N#Cc1c(-c2ccc(F)cc2F)cc(-c2c[nH]c3ccccc23)n2cc(CNC3CC3)nc12,,280 nM,40 nM,9660 nM,6800 nM,3680 nM,,,,,,
,CC(C)NCc1cn2c(-c3c[nH]c4ccccc34)cc(-c3ccc(F)cc3F)c(C#N)c2n1,,180 nM,80 nM,1920 nM,6540 nM,3340 nM,,,,,,
,COc1ccc(-c2cc(-c3ccc(F)cc3)n3c(CN4CCCC4)cnc3c2C#N)c(OC)c1OC,,15600 nM,1950 nM,1330 nM,5120 nM,5840 nM,,,,,,
,N#Cc1c(-c2ccc(F)cc2F)cc(-c2c[nH]c3ccccc23)n2cc(CN3CCCC3)nc12,,50 nM,40 nM,1030 nM,5040 nM,480 nM,,,,,,
,COc1ccc(-c2cc(-c3ccc(F)cc3)n3c(CN4CCN(C)CC4)cnc3c2C#N)c(OC)c1OC,,3890 nM,2040 nM,12400 nM,24600 nM,5480 nM,,,,,,
,CN1CCN(Cc2cn3c(-c4c[nH]c5ccccc45)cc(-c4ccc(F)cc4F)c(C#N)c3n2)CC1,,170 nM,110 nM,920 nM,3820 nM,2710 nM,,,,,,
,COc1ccc(-c2cc(-c3ccc(F)cc3F)n3c(CN(C)C)cnc3c2C#N)c(OC)c1OC,,200 nM,230 nM,1980 nM,6480 nM,9080 nM,,,,,,
,CCN(CC)Cc1cnc2c(C#N)c(-c3ccc(OC)c(OC)c3OC)cc(-c3ccc(F)cc3F)n12,,60 nM,210 nM,1040 nM,1310 nM,6790 nM,,,,,,
,COc1cc(-c2cc(-c3ccc(F)cc3F)n3c(CN(C)C)cnc3c2C#N)cc(OC)c1OC,,670 nM,360 nM,31000 nM,62500 nM,14000 nM,,,,,,
,N#Cc1c(-c2ccc(F)cc2Cl)cc(-c2c[nH]c3ccccc23)n2cc(CNC3CCCCC3)nc12,,80 nM,20 nM,2530 nM,4880 nM,3680 nM,,,,,,
,COc1ccc(-c2cc(-c3ccc(F)cc3F)n3c(CN4CCC(C)CC4)cnc3c2C#N)c(OC)c1OC,,60 nM,140 nM,1460 nM,3480 nM,1680 nM,,,,,,
,COc1ccc(-c2cc(-c3ccc(F)cc3)n3c(CN4CCOCC4)cnc3c2C#N)c(OC)c1OC,,9750 nM,1030 nM,3560 nM,4030 nM,10500 nM,,,,,,
,CNCc1cn2c(-c3c[nH]c4ccccc34)cc(-c3ccc(F)cc3Cl)c(C#N)c2n1,,250 nM,120 nM,1040 nM,5660 nM,2440 nM,,,,,,
,CCN(CC)Cc1cn2c(-c3c[nH]c4ccccc34)cc(-c3ccc(F)cc3F)c(C#N)c2n1,,110 nM,20 nM,80 nM,1920 nM,3220 nM,,,,,,
,CCNCc1cnc2c(C#N)c(-c3ccc(OC)c(OC)c3OC)cc(-c3ccc(F)cc3F)n12,,30 nM,90 nM,170 nM,1320 nM,3520 nM,,,,,,

inhibition (Homo sapiens [6]),Structure (SMILES),inhibition (Homo sapiens [1]),IC50 (NCI-H460),IC50 (HT-29 [2]),IC50 (A549),IC50 (SMMC-7721),IC50 (MKN-45),inhibition (Homo sapiens [3]),inhibition (Homo sapiens [4]),inhibition (Homo sapiens [5]),inhibition (Homo sapiens [7]),Ratio IC50 (HT-29 [8]),Ratio IC50 (HT-29 [9])
,COc1ccc(-c2cc(-c3ccc(F)cc3)n3c(CN(C)C)cnc3c2C#N)c(OC)c1OC,,9330 nM,800 nM,670 nM,3020 nM,6990 nM,,,,,,
,COc1cc(-c2cc(-c3ccc(F)cc3F)n3c(CN4CCCC4)cnc3c2C#N)cc(OC)c1OC,,130 nM,700 nM,1200 nM,2930 nM,11600 nM,,,,,,
,CN1CCN(Cc2cn3c(-c4c[nH]c5ccccc45)cc(-c4ccc(F)cc4Cl)c(C#N)c3n2)CC1,,220 nM,140 nM,1550 nM,7120 nM,3620 nM,,,,,,
,CN(C)Cc1cn2c(-c3c[nH]c4ccccc34)cc(-c3ccc(F)cc3F)c(C#N)c2n1,,190 nM,60 nM,1120 nM,5300 nM,1340 nM,,,,,,
,CC1CCN(Cc2cn3c(-c4c[nH]c5ccccc45)cc(-c4ccc(F)cc4F)c(C#N)c3n2)CC1,,200 nM,10 nM,3640 nM,3550 nM,2620 nM,,,,,,
,COc1ccc(-c2cc(-c3ccc(F)cc3F)n3c(CN4CCCC4)cnc3c2C#N)c(OC)c1OC,,60 nM,1340 nM,800 nM,2380 nM,7260 nM,,,,,,
,CCN(CC)Cc1cnc2c(C#N)c(-c3ccc(OC)c(OC)c3OC)cc(-c3ccc(F)cc3)n12,,3080 nM,3010 nM,1970 nM,6910 nM,23400 nM,,,,,,
,COc1ccc(/C=C\c2cc(OC)c(OC)c(OC)c2)cc1O [COMBRETASTATIN A4],Active,80 nM,50 nM,430 nM,1920 nM,110 nM,Active,Active,,,,
,CNCc1cnc2c(C#N)c(-c3ccc(OC)c(OC)c3OC)cc(-c3ccc(F)cc3)n12,,1880 nM,830 nM,710 nM,4420 nM,3040 nM,,,,,,
Dose-dependent effect,N#Cc1c(-c2ccc(F)cc2F)cc(-c2c[nH]c3ccccc23)n2cc(CNC3CCCCC3)nc12,,40 nM,10 nM,540 nM,5600 nM,2400 nM,,,Active,Active,52,5
,CCNCc1cnc2c(C#N)c(-c3ccc(OC)c(OC)c3OC)cc(-c3ccc(F)cc3)n12,,4540 nM,910 nM,3240 nM,6020 nM,7880 nM,,,,,,
,CCNCc1cn2c(-c3c[nH]c4ccccc34)cc(-c3ccc(F)cc3F)c(C#N)c2n1,,150 nM,50 nM,920 nM,6120 nM,2770 nM,,,,,,
,CCN(CC)Cc1cnc2c(C#N)c(-c3cc(OC)c(OC)c(OC)c3)cc(-c3ccc(F)cc3F)n12,,760 nM,3510 nM,> 100000 nM,> 100000 nM,40600 nM,,,,,,
,COc1ccc(-c2cc(-c3ccc(F)cc3F)n3c(CN4CCOCC4)cnc3c2C#N)c(OC)c1OC,,80 nM,470 nM,1150 nM,3200 nM,2380 nM,,,,,,
,CNCc1cnc2c(C#N)c(-c3ccc(OC)c(OC)c3OC)cc(-c3ccc(F)cc3F)n12,,20 nM,70 nM,130 nM,1170 nM,2700 nM,,,,,,
,CNCc1cn2c(-c3c[nH]c4ccccc34)cc(-c3ccc(F)cc3F)c(C#N)c2n1,,200 nM,160 nM,8900 nM,16200 nM,18200 nM,,,,,,
